# Assay results from PubChem BioAssay AID1217 (Sanford-Burnham Center for Chemical Genomics, 2008).
# Screen size: about 190,000 compounds; about 1,300 (0.68%) were called active.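 The calls were made as follows: active = primary screen inhibition at 20 µM above a set limit (cut at about 50% in these data); inactive = the rest.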 The list comes from a sample in which actives are over-represented; it also holds similar structures and randomly drawn compounds.
# System: diaphorase (Clostridium kluyveri)
# Assay: compounds blocking diaphorase resazurin reduction – biochemical, uHTS, resorufin fluorescence, counter-screen for diaphorase-coupled primary assays, primary screen (AID 1217);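 also: plate controls were DMSO with full reaction for no effect and wells lacking NADH for full effect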
# Settings: diaphorase resazurin-to-resorufin fluorescence, NADH, 16 min; at 20 µM; stronger effect = higher value; bacterial (C. kluyveri) enzyme, not human
# Method in brief: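 System: Diaphorase enzyme from Clostridium kluyveri | Amount: Enzyme working solution with 0.14 U/mL diaphorase | Benchmarks: No-NADH positive control and DMSO neutral control | Signal: Fluorescence of resorufin formed from resazurin, Ex 544/Em 590 nm | Schedule: 16-min room-temperature incubation before reading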
row,SMILES,inhibition
1,O=C(COC(=O)/C=C/c1cccc(Cl)c1)NCCc1ccccc1,8% (inactive)
2,CCn1cc(C(=O)NCC2COc3ccccc3O2)c2cc(OC)c(OC)cc2c1=O (centres undefined),7.1% (inactive)
3,CN(Cc1cc2cc(F)ccc2[nH]1)Cc1nc(-c2cnccn2)no1,15.3% (inactive)
4,Cc1cccc(C(=O)NNC(=O)c2cccc([N+](=O)[O-])c2)c1,10.9% (inactive)
5,Cn1ncc2c(NNC(=O)Cc3cccc4ccccc34)ncnc21,8.6% (inactive)
6,O=S(=O)(Nc1ccc2cn[nH]c2c1)c1ccccc1,6.9% (inactive)
7,CCOc1ccc(-n2c(O)c(/C=N/Nc3nnc(C)c(=O)[nH]3)c3ccccc3c2=O)cc1,89.8% (active)
8,Clc1ccccc1CSc1nnc(-c2ccco2)c(-c2ccco2)n1,46.2% (inactive)
9,CCOC(=O)C1(S(=O)(=O)c2ccccc2)CCN(Cc2ccccc2)CC1,16.8% (inactive)
10,CCNc1ccc(C(=O)OCC(=O)N2c3ccccc3NC(=O)C2(C)C)cc1[N+](=O)[O-],19.8% (inactive)
11,CC(C)Oc1ccc(CC(=O)NNC(=S)Nc2ccc(Br)cc2)cc1,-0.6% (inactive)
12,Cn1c(=O)c([N+](=O)[O-])c(Oc2ccccc2)c2ccccc21,82.2% (active)
13,COc1ccc(N2CCN(c3ccc([N+](=O)[O-])nc3)CC2)cc1,-1% (inactive)
14,CC(=O)c1c(O)cc2n(c1=O)-c1ccc(Cl)cc1C2(C)C,18.3% (inactive)
15,Cc1ccc(O)c(NC(=S)NC(=O)COc2ccc(Br)cc2)c1,1.8% (inactive)
16,COc1ccc(NS(=O)(=O)c2cc(NC(=O)CC(=O)c3ccc([N+](=O)[O-])cc3)ccc2C)cc1,-19.9% (inactive)
17,COc1ccc(C(=O)Nc2cccnc2)cc1C(=O)Nc1cccnc1,-17.7% (inactive)
18,N#C/C=C(/c1ccc(F)cc1)N1CCOCC1,20.9% (inactive)
19,COc1ccc(N(C)S(=O)(=O)c2cccc3nsnc23)cc1,3.7% (inactive)
20,COc1ccc(-c2cc(C3CCN(c4ncccc4[N+](=O)[O-])CC3)[nH]n2)cc1,52.2% (active)
21,CC(/C=N/NC(=O)c1ccncc1)=C\c1ccco1,5.5% (inactive)
22,S=C(Nc1ccc2c(c1)OCO2)N1CCCC1,3.4% (inactive)
23,COc1ccc(OC)c(Nc2nc(-c3ccc(O)c(O)c3)cs2)c1,57.4% (active)
24,Oc1c(C=Nc2cccc3nsnc23)ccc2ccccc12,62.8% (active)
25,COc1ccc(NC(=S)NCCN2CCC(C)CC2)cc1,-1.3% (inactive)

row,SMILES,inhibition
1,N#C/C(=C\C1=C(N2CCOCC2)C(=C\c2ccccc2)/CC1)C(=O)Nc1ccccc1F,28.4% (inactive)
2,CCc1ccc(C2C(C#N)=C(N)Oc3n[nH]c(CC(=O)OC)c32)cc1 (centres undefined),4% (inactive)
3,CCOC(=O)C1=NOC(Cn2cc(C(C)=O)c(=O)[nH]c2=O)C1 (centres undefined),2.6% (inactive)
4,Cc1nc(-c2ccc(Cl)cc2)sc1C(=O)CBr,52.6% (active)
5,S=C(NCC1CCCO1)N1CCN(c2ccc(Cl)c(Cl)c2)CC1 (centres undefined),21.1% (inactive)
6,Cc1ccc2[nH]c(=O)c(CC=C(Cl)Cl)c(C)c2c1,7.7% (inactive)
7,c1coc(-c2nc3nc4ccccc4n3nc2-c2ccco2)c1,57.8% (active)
8,Cc1cccc(NC(=S)NCCc2ccc(F)cc2)c1C,1.1% (inactive)
9,COc1cccc(/C=N/Nc2ncc(C(F)(F)F)cc2Cl)c1O,0% (inactive)
10,O=C1CC(=O)Nc2cc(S(=O)(=O)N3CCN(c4cccc(C(F)(F)F)c4)CC3)ccc2N1,0.3% (inactive)
11,O=C(/C=C/c1ccc(F)cc1)NC(=S)NNC(=O)c1cccnc1,67.6% (active)
12,CC1CC1C(=O)OCC(=O)c1c(N)n(C)c(=O)n(C)c1=O (centres undefined),-19.7% (inactive)
13,Cc1nn(C)c(Oc2ccccc2)c1[N+](=O)[O-],13.6% (inactive)
14,CCC(C)(C)N=C(NC#N)Nc1cccnc1,59.6% (active)
15,Cc1ccc(/C=N\n2c(-c3ccccc3)n[nH]c2=S)s1,19.9% (inactive)
16,COc1cc2c(cc1OC)C(=O)NCC(C)(C)O2,-1.5% (inactive)
17,CCN(CC)CCN(C(=O)c1cccc([N+](=O)[O-])c1)c1nc2ccc(OC)cc2s1,9.6% (inactive)
18,Cc1cccc(Oc2c([N+](=O)[O-])c(=O)n(C)c3ccccc23)c1,94.1% (active)
19,CN(C)CCN=c1cc(-c2ccccc2)oc2ccc(Cl)cc12,-1.4% (inactive)
20,CCc1cccc(NC(=O)CCNS(=O)(=O)c2cccc3nonc23)c1,6.4% (inactive)
21,CC(=O)c1c(-c2ccccc2)c2ccccc2[nH]c1=O,17.9% (inactive)
22,C/C(O)=C\c1nc(=O)c2c(C)cc(C)nc2n1-c1ccccc1,13.4% (inactive)
23,COc1ccc(Nc2nc(N)nc(CSC(=S)N3CCC(C)CC3)n2)cc1,28.1% (inactive)
24,Cc1cc(C)nc(-n2nc(C)cc2NC(=O)c2ccc(F)cc2F)n1,3.4% (inactive)
